Myeloid diff MLP – induction of myeloid progenitor differentiation, primary screen, cell-based, flow cytometry, MLPCN library | ER-HoxA9 myeloid progenitors, lysozyme-GFP differentiation | calls only at 10 µM | 1% of 360,000 active | AID 624256, 2012;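 active = normalized GFP-positive differentiation at or above the plate's own cutoff, the solvent-only control mean plus 3 SD; inconclusive = no clear call, values can overlap the other calls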;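 also: cells exposed to compound for four days before flow analysis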
T cell modulator – modulators of CD8 T cell-vesicle binding, primary screen, mouse 2C CD8+ T cells, flow cytometry. 2C CD8+ T cell-vesicle binding; stronger effect = lower value. response (vesicle binding), % at 7 µM. 0.068% of 330,000 active;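 active = response, share of CD8 T cells binding vesicles, and their 90th percentile fluorescence all below set limits, cut at about 80% in these data, passing the limit was not always enough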;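 also: values below 100% mean blocked vesicle binding to the CD8+ T cells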
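Test system: purified 2C TCR transgenic mouse naive CD8+ T cells. Probe or stimulus: QL9-peptide-loaded Drosophila micro-vesicles bearing Ld, ICAM-1 and B7-1. Incubation: binding step 1.5 h, 37 °C, antibody labelling 20 min, ice. Measured by: flow cytometry of vesicle-bound cells.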
GAA850 FXN act – FXN promoter activators, primary screen, cell-based, luciferase luminescence, HEK293 lucGAA850 | 0.56% of 360,000 active | activation, % at 6 µM | HEK293 lucGAA850 FXN promoter luciferase reporter, 24 h; percent of 10 µM SAHA response | AID 540364, 2011;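 active = activation above the average of all compounds screened plus 3 SD, cutoff fixed separately per campaign, cut at about 7.5% in these data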
NR2E3 ag-1 – NR2E3 agonists in two-hybrid cells, primary screen, cell-based, luminescence, CHO-S, Gal4-NCOR/VP16-NR2E3; Photoreceptor-specific nuclear receptor (Homo sapiens), Q9Y5X4; luciferase; inhibition of corepressor binding, % at 3.98 µM; 0.35% of 360,000 active; AID 602229, 2012;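 active = inhibition above the mean of all tested compounds plus 3 SD, cut at about 70% in these data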;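 also: higher means lower luciferase signal from less NR2E3 corepressor binding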
Target sequence (Q9Y5X4 whole entry, looked up, the tested form may be a part): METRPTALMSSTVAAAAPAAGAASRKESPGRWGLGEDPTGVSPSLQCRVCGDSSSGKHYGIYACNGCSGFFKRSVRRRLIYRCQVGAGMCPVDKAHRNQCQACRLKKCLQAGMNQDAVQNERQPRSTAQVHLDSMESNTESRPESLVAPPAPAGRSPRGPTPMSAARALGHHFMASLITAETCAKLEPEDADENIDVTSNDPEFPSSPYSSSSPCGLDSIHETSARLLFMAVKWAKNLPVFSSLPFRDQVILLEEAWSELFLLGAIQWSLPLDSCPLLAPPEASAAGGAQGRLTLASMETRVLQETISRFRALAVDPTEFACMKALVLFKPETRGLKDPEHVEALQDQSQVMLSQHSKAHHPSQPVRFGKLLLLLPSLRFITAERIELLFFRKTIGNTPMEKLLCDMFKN
NR2E3 ag-2 – inhibitors of NR2E3-RetCOR corepressor binding, primary screen, NR2E3 agonist project, biochemical, TR-FRET, GST-NR2E3, biotin-RetCOR; Photoreceptor-specific nuclear receptor (Homo sapiens), Q9Y5X4; 1536-well; inhibition of corepressor binding, % at 4.78 µM; 0.12% of 320,000 active;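 active = percent inhibition above the cutoff of mean plus 3 SD of all tested compounds, set per screening campaign, cut at about 20% in these data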
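Material: NR2E3–RetCOR corepressor complex / Incubation: Compound–protein incubation for 5 h at 4 °C / Dosing: compound at 4.8 µM, single dose / Detection: time-resolved FRET / Benchmarks: high control biotin, low control 0.6% DMSO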
Myeloid diff CP1 – inducers of myeloid progenitor differentiation, confirmation, cell-based, GFP/Mac1 flow cytometry, cherry pick 01 | 2% of 2,300 active | calls only | AID 651706, 2012 | shares compounds with Myeloid diff MLP | ER-HoxA9 myeloid progenitors, GFP/Mac1 double-positive flow;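 active = share of green or green-and-red cells above 9 and 9% in run 1 or 4 and 3% in run 2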
GFP autofluor – flagged as fluorescent in myeloid differentiation counter-screen. shares compounds with Myeloid diff MLP. ER-HoxA9 myeloid progenitors, no estrogen, GFP autofluorescence flow cytometry; vehicle wells 0%, positive control 100%. fluorescence response, % (concentration not given with the values). 7.4% of 2,300 active. AID 651707;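 active = over 5% cells positive for green fluorescent reporter, or over 2% positive for both it and APC stain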
Of the large screens only hits and unclear results are named; the others gave an inactive call (follow-up assays come after a bar, where shown). In the library only some 2% were active in any assay of this set; here they are far more common.

CCCS(=O)(=O)NC(=O)C1(C)CCCN(C(=O)c2cccc(C(F)(F)F)c2)C1 (configuration not stated)	none (no result: T cell modulator, NR2E3 ag-2)
COc1cc2[nH]c(C(=O)Nc3ccc4c(c3)OCCO4)cc2c(OC)c1OC	none
CN(C)S(=O)(=O)c1cccc(NC(=O)COC(=O)c2ccc3ccccc3n2)c1	none (no result: NR2E3 ag-2)
COc1ccccc1CN(Cc1nc2ccccc2c(=O)[nH]1)C(=O)Nc1ccc(C)cc1	none | Myeloid diff CP1 active | GFP autofluor inactive
c1ccc(OCCSc2nnc3sc4ccccc4n23)cc1	none | Myeloid diff CP1 inactive | GFP autofluor inactive
O=C1S/C(=C/c2ccc(N3CCOCC3)o2)C(=O)N1Cc1ccc(F)cc1	none | Myeloid diff CP1 inactive | GFP autofluor 31
COc1ccc(-n2nc3ccc(N)cc3n2)cc1Cl	none | Myeloid diff CP1 inactive | GFP autofluor inactive
CC1CN(c2sc(S(C)(=O)=O)nc2S(=O)(=O)c2ccc(Cl)cc2)CC(C)O1 (configuration not stated)	none | Myeloid diff CP1 inactive | GFP autofluor inactive
O=C(Cc1cccc(NC(=O)C2CCCN(C(=O)C3CCCCC3)C2)c1)Nc1cccc(C(=O)N2CCCCC2)c1 (configuration not stated)	none (no result: T cell modulator, NR2E3 ag-2)
CC(=O)N1CCN(C(=O)CN2C(=O)NC(C)(c3ccc4ccccc4c3)C2=O)CC1 (configuration not stated)	none
CC1CN(C(=S)Nc2ccc(F)cc2F)CC(C)O1 (configuration not stated)	none
c1ccc(-n2cc(CN3CCC(N4CCOCC4)CC3)c(-c3ccc4c(c3)OCO4)n2)cc1	Myeloid diff MLP active | Myeloid diff CP1 inactive | GFP autofluor inactive
COC(=O)CSc1nnc(-c2ccc(S(=O)(=O)N3CCCCC3)cc2)o1	Myeloid diff MLP active | Myeloid diff CP1 inactive | GFP autofluor inactive
Cc1cccc(-n2ncc3c(NCc4ccco4)ncnc32)c1	Myeloid diff MLP active | Myeloid diff CP1 inactive | GFP autofluor inactive
C=CCNC(=O)c1ccc(N(CC=C)S(C)(=O)=O)cc1	Myeloid diff MLP active | Myeloid diff CP1 inactive | GFP autofluor inactive
COc1ccccc1CC1(C)NC(=O)N(CC(=O)N2CCc3ccccc3C2)C1=O (configuration not stated)	none | Myeloid diff CP1 inactive | GFP autofluor inactive
COc1ccc(Oc2ccc(-c3ccn[nH]3)cc2)cc1	none
C/C=C/c1cnc2c(c1)C(=O)N([C@@H](C)CO)C[C@H](C)[C@@H](CN(C)S(=O)(=O)c1ccc(C)cc1)O2	none (no result: T cell modulator, NR2E3 ag-2)
COc1ccc(CNC[C@H]2O[C@@H](n3ccc(=O)[nH]c3=O)[C@H](O)[C@@H]2O)cc1	none (no result: T cell modulator, GAA850 FXN act, NR2E3 ag-2)
COc1ccc([C@@H]2[C@@H]3C(=O)N(C(C)(C)C)C(=O)[C@@H]3[C@]3(Cc4ccccc4)C(=O)N(c4ccccc4)C(=O)N23)cc1	none
O=C1C(CCc2ccccc2)ON=C(c2cnccn2)N1Cc1ccc(F)cc1 (configuration not stated)	none (no result: T cell modulator, NR2E3 ag-2)
CCOP(=O)(OCC)C(NC(=O)Nc1ccc(Cl)c(Cl)c1)C(N)=O (configuration not stated)	none | Myeloid diff CP1 inactive | GFP autofluor inactive
CN(C(=O)c1cc2sccc2n1C)C1CCCCC1	Myeloid diff MLP active | Myeloid diff CP1 inactive | GFP autofluor inactive
C/C(=N\NC(=O)C1CCCN(S(=O)(=O)c2ccccc2)C1)c1ccccn1 (configuration not stated)	none (no result: Myeloid diff MLP) | Myeloid diff CP1 inactive | GFP autofluor inactive
CSc1cccc(NC(=O)CN2C(=O)c3ccccc3S2(=O)=O)c1	none | Myeloid diff CP1 inactive | GFP autofluor inactive
CCOC(=O)SC1=N/C(=C\c2ccc(N(C)C)cc2)C(=O)S1	none | Myeloid diff CP1 inactive | GFP autofluor inactive
CN(C)S(=O)(=O)c1cccc(NC(=O)COC(=O)CCc2nc3ccccc3s2)c1	none | Myeloid diff CP1 inactive | GFP autofluor inactive
CN(Cc1ccc(Cl)c(Cl)c1)C(=O)C1=CC=CN2CCS(=O)(=O)N=C12	Myeloid diff MLP active | Myeloid diff CP1 active | GFP autofluor inactive
CC(C)Nc1nc(NCCN2CCCC2)c2sc(-c3ccccc3)cc2n1	Myeloid diff MLP active (no result: T cell modulator, NR2E3 ag-2) | Myeloid diff CP1 inactive | GFP autofluor inactive
COc1ccc(CC(=O)NN2C(=O)c3ccccc3C2=O)cc1	Myeloid diff MLP active | Myeloid diff CP1 inactive | GFP autofluor inactive
CCCS(=O)(=O)NC(=O)C1(C)CCN(C(=O)c2cccc(C(F)(F)F)c2)C1 (configuration not stated)	Myeloid diff MLP active (no result: T cell modulator, NR2E3 ag-2) | Myeloid diff CP1 inactive | GFP autofluor inactive
CC(C)(C)OC(=O)N1C(=O)[C@](OC(=O)c2ccccc2)(c2ccc(F)cc2)c2ccccc21	none (no result: T cell modulator, GAA850 FXN act, NR2E3 ag-2)
COc1ccc(NC(=S)N2C3CCC2CC(NC(=O)NC24CC5CC(CC(C5)C2)C4)C3)c(OC)c1 (configuration not stated)	none
C=C(c1cn(C(C)=O)c2ccccc12)c1cn(C(C)=O)c2ccccc12	none (no result: T cell modulator, NR2E3 ag-2) | Myeloid diff CP1 inactive | GFP autofluor inactive
CN(C)c1ccc(CC(=O)N2CCCCC2c2cc(C(=O)Nc3ccccc3)no2)cc1 (configuration not stated)	none (no result: T cell modulator, NR2E3 ag-2)
CC(C)(C)OC(=O)N1CCC(C(=O)N[C@@H](Cc2ccccc2)C(=O)O)(c2ccccc2)CC1	none
COc1ccc(Br)cc1CN(C)C(=O)c1ccncc1	none
O=C1[C@H]2[C@@H](c3ccc(Cl)cc3)N3C(=O)N(c4cccc(Br)c4)C(=O)[C@@]3(Cc3ccc(Cl)cc3)[C@H]2C(=O)N1C1CCCCC1	none
CCCCN(C)C1=Nc2cccc3cccc1c23	Myeloid diff MLP active | Myeloid diff CP1 inactive | GFP autofluor inactive
CCCCCn1c(=O)c(C(=O)OCC)c(O)c2ccccc21	none
C[C@@H]1CN([C@@H](C)CO)C(=O)c2cccc(NS(C)(=O)=O)c2O[C@H]1CN(C)Cc1ccc(Oc2ccccc2)cc1	none (no result: NR2E3 ag-2) | Myeloid diff CP1 inactive | GFP autofluor inactive
COc1ccc(C2=NN(C(=O)CSc3nnc(-c4ccccc4F)o3)C(c3ccco3)C2)cc1 (configuration not stated)	none | Myeloid diff CP1 inactive | GFP autofluor inactive
Cc1ccc(NC2=CC(=O)C(=O)c3ccccc32)c(C)c1	Myeloid diff MLP active | Myeloid diff CP1 inactive | GFP autofluor 3.1
CC#CCN1c2ccccc2[C@]23C[C@@H](C(=O)OC)N(C(=O)NC4CCCCC4)C2=NC(C(=O)OC)=C(C(=O)OC)[C@H]13	none | Myeloid diff CP1 inactive | GFP autofluor inactive
COc1cc(C(=O)OC(C)C(=O)N2CCCC2)cc2c1OCCO2 (configuration not stated)	none | Myeloid diff CP1 inactive | GFP autofluor inactive
COc1ccc(CN2c3c(Br)cccc3C(=O)CS2(=O)=O)cc1	Myeloid diff MLP active (no result: T cell modulator, NR2E3 ag-2) | Myeloid diff CP1 inactive | GFP autofluor inactive
Cc1cc(C)cc(-n2ncc3c2CCCC3NC(=O)C2(C(N)=O)CC2)c1 (configuration not stated)	none
O=C(Nc1cc(Br)ccc1O)c1cc(-c2ccc3c(c2)OCO3)on1	none
c1cc(SC2CCCCC2)cc(-c2nc3cnccn3c2NC2CCCCC2)c1	none (no result: NR2E3 ag-2) | Myeloid diff CP1 inactive | GFP autofluor inactive
COc1ccc(Br)cc1CN(C)C(=O)C1=CC=CN2CCS(=O)(=O)N=C12	none (no result: NR2E3 ag-2) | Myeloid diff CP1 inactive | GFP autofluor inactive

Screening data: PubChem, several laboratories
